In ChEMBL document CHEMBL1125917, “Synthesis of halogen-substituted 1,5-benzothiazepine derivatives and their vasodilating and hypotensive activities” (1991):

Experiments:
[1] = tested on: Rattus norvegicus; experiment: Hypotensive activity in SHR (spontaneously hypertensive rats) expressed as change in blood pressure(mmHg) after 4 hr dosing at a concentration of 30 mg/kg; format: functional
In short: (§1)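 Male spontaneously hypertensive rats, fasted 20 h. Compounds dissolved in deionized water and given orally (30 mg/kg; some at 100 mg/kg). Blood pressure measured by tail-cuff in conscious animals. Change (mmHg) taken from the predosing value at 1 and 4 h, or 1 and 5 h, after dosing. N = 3-6.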

[2] = organism: Canis familiaris; experiment: Antihypertensive activity expressed as the ratio of the potency evaluated by increased vertebral blood flow (VBF) to that of diltiazem.; format: functional, Canis lupus familiaris
In short: (§2)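 Anesthetized dogs; compounds given intraarterially. Vertebral blood flow recorded, and a dose-response curve built from peak responses. Potency given as ratio to diltiazem, calculated from the dose-response curves. Half duration is the time, in minutes, that blood flow stays at one-half of the maximum change.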

[3] = organism: Cavia porcellus; experiment: Increase in the coronary blood flow (CBF) was determined in isolated guinea pig heart at a dose of 30 ug/heart; format: functional, Artery
In short: (§3)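 Hartley guinea pig hearts perfused by the Langendorff method with modified Locke-Ringer solution containing defibrinated rabbit blood, at 40 cm H2O and 29 ± 1 °C. Compounds in saline injected into the aortic cannula at 3, 10, 30 or 100 μg/heart. Coronary flow measured by drop counter; graded by the lowest dose giving an increase of at least 0.5 mL/min.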

[4] = tested on: Canis familiaris; experiment: Antihypertensive activity by the increase in the vertebral blood flow in anesthetized dogs expressed as duration of half of the maximum change in blood flow.; format: functional, Canis lupus familiaris; in short: as §2
[5] = tested on: Rattus norvegicus; experiment: Change in blood pressure in spontaneously hypertensive rats 1 hr following 30 mg/kg p.o.; format: functional; conditions: route oral; in short: as §1
[6] = organism: Cavia porcellus; experiment: (§4) Increase in the coronary blood flow (CBF) was determined in isolated guinea pig heart at a dose of 100 ug/heart; format: functional; in short: as §3
[7] = tested on: Rattus norvegicus; experiment: Hypotensive activity in SHR (spontaneously hypertensive rats) expressed as change in blood pressure(mmHg) after 5 hr dosing at a concentration of 30 mg/kg; format: functional; in short: as §1
[8] = tested on: Rattus norvegicus; experiment: Hypotensive activity in SHR (spontaneously hypertensive rats) expressed as change in blood pressure(mmHg) after 4 hr dosing at a concentration of 100 mg/kg; format: functional; in short: as §1
[9] = tested on: Rattus norvegicus; experiment: Hypotensive activity in SHR (spontaneously hypertensive rats) expressed as change in blood pressure(mmHg) after 1 hr dosing at a concentration of 30 mg/kg; format: functional; in short: as §1
[10] = organism: Cavia porcellus; experiment: as §4; format: functional, Artery; in short: as §3

Structure (SMILES): COc1ccc([C@@H]2Sc3ccccc3N(CCN(C)C)C(=O)[C@@H]2OC(C)=O)cc1 [DILTIAZEM]
- Change in blood pressure [1]: -15 delta mmHg
- Potency ratio [2]: 1
- Increase in CBF [3]: >0.5 mL/min
- Half duration [4]: 53 min
- Change in blood pressure [5]: -34 delta mmHg

Structure (SMILES): COc1ccc(C2Sc3cc(Cl)ccc3N(CCN(C)C)C(=O)C2OCc2ccc([N+](=O)[O-])cc2)cc1 (single isomer, unassigned; (+))
- Increase in CBF [6]: >0.5 mL/min
- Change in blood pressure [7]: -8.8 delta mmHg
- Potency ratio [2]: 0.58
- Change in blood pressure [5]: -11.5 delta mmHg

Structure (SMILES): CCN(C)CCN1C(=O)C(OC(C)=O)C(c2ccc(OC)cc2)Sc2cc(Cl)ccc21 (single isomer, unassigned; (+))
- Increase in CBF [6]: >0.5 mL/min
- Change in blood pressure [7]: -22.3 delta mmHg
- Potency ratio [2]: 0.9
- Half duration [4]: 46 min
- Change in blood pressure [5]: -55.5 delta mmHg

Structure (SMILES): COc1ccc(C2Sc3cc(Cl)ccc3N(CCN(C)C)C(=O)C2OC=O)cc1 (single isomer, unassigned; (+))
- Increase in CBF [6]: >0.5 mL/min
- Change in blood pressure [8]: -72.7 delta mmHg
- Potency ratio [2]: 0.73
- Half duration [4]: 44 min
- Change in blood pressure [5]: -60 delta mmHg

Structure (SMILES): C=CCN(C)CCN1C(=O)C(OC(C)=O)C(c2ccc(OC)cc2)Sc2cc(Cl)ccc21 (configuration not stated)
- Increase in CBF [6]: >0.5 mL/min
- Change in blood pressure [7]: -17 delta mmHg
- Potency ratio [2]: 1
- Half duration [4]: 37 min
- Change in blood pressure [5]: -29 delta mmHg

Structure (SMILES): CCCN(C)CCN1C(=O)C(OC(C)=O)C(c2ccc(OC)cc2)Sc2cc(Cl)ccc21 (configuration not stated)
- Increase in CBF [6]: >0.5 mL/min
- Change in blood pressure [1]: -9 delta mmHg
- Potency ratio [2]: 0.5
- Change in blood pressure [9]: -16 delta mmHg
- Half duration [4]: 47 min

Structure (SMILES): COc1ccc(C2Sc3cccc(Cl)c3N(CCN(C)C)C(=O)C2O)cc1.Cl (configuration not stated)
- Change in blood pressure [1]: -26 delta mmHg
- Potency ratio [2]: 0.2
- Half duration [4]: 33 min
- Change in blood pressure [5]: -31.7 delta mmHg
- Increase in CBF [10]: >0.5 mL/min

Structure (SMILES): CCCCNC(=O)OC1C(=O)N(CCN(C)C)c2ccc(F)cc2SC1c1ccc(OC)cc1 (configuration not stated)
- Potency ratio [2]: 0.16
- Increase in CBF [3]: >0.5 mL/min
- Half duration [4]: 58 min

Structure (SMILES): CSc1ccc(C2Sc3cc(Cl)ccc3N(CCN(C)C)C(=O)C2OC(C)=O)cc1 (configuration not stated)
- Potency ratio [2]: 0.21
- Half duration [4]: 37 min
- Increase in CBF [10]: >0.5 mL/min

Structure (SMILES): CCC(=O)OC1C(=O)N(CCN(C)C)c2ccc(Cl)cc2SC1c1ccc(OC)cc1 (single isomer, unassigned; (+))
- Change in blood pressure [8]: -60.7 delta mmHg
- Potency ratio [2]: 1.45
- Increase in CBF [3]: >0.5 mL/min
- Half duration [4]: 64 min
- Change in blood pressure [5]: -67.7 delta mmHg

Structure (SMILES): COc1ccc(C2Sc3cc(Cl)ccc3N(CCN(C)C)C(=O)C2OC)cc1 (single isomer, unassigned; (+))
- Change in blood pressure [7]: -56.5 delta mmHg
- Potency ratio [2]: 0.58
- Half duration [4]: 47 min
- Change in blood pressure [5]: -76.8 delta mmHg

Structure (SMILES): CSc1ccc(C2Sc3cc(Cl)ccc3N(CCN(C)C)C(=O)C2O)cc1 (configuration not stated)
- Potency ratio [2]: 0.09
- Half duration [4]: 35 min
- Increase in CBF [10]: >0.5 mL/min

Structure (SMILES): CCCCNC(=O)OC1C(=O)N(CCN(C)C)c2ccc(Cl)cc2SC1c1ccc(OC)cc1 (configuration not stated)
- Potency ratio [2]: 0.31
- Increase in CBF [3]: >0.5 mL/min
- Half duration [4]: 76 min

Structure (SMILES): COc1ccc(C2Sc3c(Cl)cccc3N(CCN(C)C)C(=O)C2O)cc1 (stereo in doubt; (+)-16m)
- Change in blood pressure [1]: -30 delta mmHg
- Potency ratio [2]: 1.25
- Increase in CBF [3]: >0.5 mL/min
- Half duration [4]: 46 min
- Change in blood pressure [5]: -46.7 delta mmHg

Structure (SMILES): COc1ccc(C2Sc3c(Cl)cccc3N(CCN(C)C)C(=O)C2OC(C)=O)cc1.Cl (stereo in doubt; 2cc)
- Potency ratio [2]: 0.75
- Increase in CBF [3]: >0.5 mL/min
- Half duration [4]: 72 min

Structure (SMILES): COc1ccc(C2Sc3c(ccc(Cl)c3Cl)N(CCN(C)C)C(=O)C2O)cc1.Cl (configuration not stated)
- Potency ratio [2]: 0.62
- Increase in CBF [3]: >0.5 mL/min
- Half duration [4]: 80 min

Structure (SMILES): CCOC(=O)OC1C(=O)N(CCN(C)C)c2ccc(Cl)cc2SC1c1ccc(OC)cc1 (configuration not stated)
- Potency ratio [2]: 0.29
- Half duration [4]: 44 min
- Increase in CBF [10]: >0.5 mL/min

Structure (SMILES): COc1ccc(C2Sc3cc(Cl)ccc3N(CCN(C)C)C(=O)C2OC(C)=O)cc1.Cl (stereo in doubt; 2b)
- Potency ratio [2]: 1.15
- Increase in CBF [3]: >0.5 mL/min
- Half duration [4]: 69 min
